Consider 5 molecules from ChEMBL document CHEMBL1250499, “Chiral 6-hydroxymethyl-1H,3H-pyrrolo[1,2-c]thiazoles: novel antitumor DNA monoalkylating agents” (Eur J Med Chem, 2010).

Common to all, as to type: functional, cell-based
The test system of assay [1] is A-375. The assay can be described thus: Cytotoxicity against human A375 cells after 48 hrs by MTT assay. The following applies: A-375, 48 h. The essentials:
(§1)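 Cells grown in DMEM with 10% heat-inactivated FBS, 1% penicillin–streptomycin and 100 μM sodium pyruvate at 37 °C, 5% CO2. Seeded at 50 000 cells/mL, attached overnight, then exposed to successive DMSO dilutions of compound. Proliferation read by MTT colorimetric assay as % inhibition versus DMSO-only controls. IC50 from dose-response curves by exponential decay fit (r2 > 0.9). Duplicates, three independent sets.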
(In general: Tetrazolium assays rely on reduction of a dye to a coloured formazan, in cell work by metabolically active cells.)

The subject of assay [2] is WiDr. Briefly: Cytotoxicity against human WiDr cells after 72 hrs by MTT assay. The essentials: as §1
Assay [3] has as its system A-375. The assay can be described thus: Cytotoxicity against human A375 cells after 72 hrs by MTT assay. Conditions: A-375, 72 h. An outline of the steps:
as §1

Assay [4] concerns MCF7. Briefly: Cytotoxicity against human MCF7 cells after 72 hrs by MTT assay. Conditions: MCF7, 72 h. An outline of the steps:
as §1

For assay [5], the system named is WiDr. The assay can be described thus: Cytotoxicity against human WiDr cells after 96 hrs by MTT assay. An outline of the steps: as §1
Assay [6] concerns MCF7. Briefly: Cytotoxicity against human MCF7 cells after 96 hrs by MTT assay. The following applies: MCF7, 96 h. An outline of the steps: as §1
Assay [7] relates to WiDr. The assay can be described thus: Cytotoxicity against human WiDr cells after 48 hrs by MTT assay. The essentials: as §1
Assay [8] concerns A-375. The assay can be described thus: Cytotoxicity against human A375 cells after 24 hrs by MTT assay. The following applies: A-375, 24 h. The essentials:
as §1

Assay [9] relates to WiDr. Briefly: Cytotoxicity against human WiDr cells after 24 hrs by MTT assay. The essentials:
as §1

Assay [10] concerns MCF7. The assay can be described thus: Cytotoxicity against human MCF7 cells after 24 hrs by MTT assay. Conditions: MCF7, 24 h. An outline of the steps: as §1
The test system of assay [11] is A-375. The assay can be described thus: Cytotoxicity against human A375 cells after 96 hrs by MTT assay. Conditions: A-375, 96 h. An outline of the steps: as §1
Assay [12] concerns MCF7. The assay can be described thus: Cytotoxicity against human MCF7 cells after 48 hrs by MTT assay. The following applies: MCF7, 48 h. An outline of the steps:
as §1

On to `COC(=O)c1cc2n(c1C)[C@@H](c1ccccc1)SC2`, for which the IC50 was determined as 65.1 µM in assay [1]; 44.6 µM in assay [2]; 56.2 µM in assay [3]; 48.8 µM in assay [4]; 40.9 µM in [5]; 30.6 µM in [6]. Also, the IC50 in assay [7] turned out to be 57.1 µM; in assay [8] it was 73.5 µM; in assay [9] it was 54.2 µM; in assay [10], 128 µM; in assay [11], 40 µM; in assay [12], 55.5 µM.

Turning to `Cc1c(CO)cc2n1[C@@H](c1ccccc1)SC2`, the concentration for half-maximal inhibition (IC50) in assay [1] amounted to 69.8 µM; in assay [2], 15.4 µM; in [3], 62.9 µM; in assay [4], 2.4 µM; in assay [5], 11 µM; in [6], 1.9 µM. In addition, the half-maximal inhibitory concentration (IC50) turned out to be 17.1 µM in assay [7]; 103 µM in assay [8]; 55.5 µM in assay [9]; 26.4 µM in assay [10]; 36.8 µM in assay [11]; 4.3 µM in assay [12].

As to `Cc1cc(CO)c2n1[C@@H](c1ccccc1)SC2`, the half-maximal inhibitory concentration (IC50) in assay [1] came out at 106 µM; in assay [2], 63.5 µM; in assay [3] it was 62.1 µM; in [4], 29.9 µM; in [5] it was 65.1 µM; in assay [6], 19.9 µM. Also, the half-maximal inhibitory concentration (IC50) turned out to be 95.3 µM in [7]; 128 µM in assay [8]; 144 µM in assay [9]; 110 µM in [10]; 45.3 µM in assay [11]; 63.9 µM in [12].

With `Cc1c(CO)c(CO)c2n1[C@@H](c1ccccc1)SC2`, the half-inhibitory concentration (IC50) in [1] was determined as 36.1 µM; in assay [2], 7.1 µM; in [3] it was 27.2 µM; in assay [4], 1 µM; in [5], 3.2 µM; in assay [6] it was 0.6 µM. Further, the half-inhibitory concentration (IC50) in [7] came to 9.1 µM; in [8], 97.3 µM; in assay [9] it was 60 µM; in assay [10], 12.2 µM; in [11], 16.9 µM; in assay [12] it was 1.9 µM.

As to `Cc1c(COC(=O)NCc2ccccc2)cc2n1[C@@H](c1ccccc1)SC2`, the IC50 in assay [1] turned out to be 32.4 µM; in [2], 8.7 µM; in assay [3] it was 42.1 µM; in assay [4] it was 2.2 µM; in assay [5], 14.8 µM; in assay [6], 1.9 µM. The 50% inhibitory concentration (IC50) in [7] came to 8.7 µM; in assay [8] it was 37.4 µM; in assay [9], 30.9 µM; in assay [10] it was 8.8 µM; in [11] it was 27.6 µM; in [12], 4.4 µM.

What is called IC50 is the concentration at which inhibition is half-maximal. The low end stands for higher potency, the high end for lower potency.
